Measurements from ChEMBL document CHEMBL1148409, “In vitro structure-activity relationship and in vivo studies for a novel class of cyclooxygenase-2 inhibitors: 5-aryl-2,2-dialkyl-4-phenyl-3(2H)furanone derivatives” (J Med Chem, 2004).

Experiments:
[1] = molecular target: T1, Prostaglandin G/H synthase 1 (Mus musculus, UniProt P22437); assay: In vitro inhibitory activity against prostaglandin G/H synthase 1 using mouse peritoneal macrophage method
T1 sequence (P22437 whole entry): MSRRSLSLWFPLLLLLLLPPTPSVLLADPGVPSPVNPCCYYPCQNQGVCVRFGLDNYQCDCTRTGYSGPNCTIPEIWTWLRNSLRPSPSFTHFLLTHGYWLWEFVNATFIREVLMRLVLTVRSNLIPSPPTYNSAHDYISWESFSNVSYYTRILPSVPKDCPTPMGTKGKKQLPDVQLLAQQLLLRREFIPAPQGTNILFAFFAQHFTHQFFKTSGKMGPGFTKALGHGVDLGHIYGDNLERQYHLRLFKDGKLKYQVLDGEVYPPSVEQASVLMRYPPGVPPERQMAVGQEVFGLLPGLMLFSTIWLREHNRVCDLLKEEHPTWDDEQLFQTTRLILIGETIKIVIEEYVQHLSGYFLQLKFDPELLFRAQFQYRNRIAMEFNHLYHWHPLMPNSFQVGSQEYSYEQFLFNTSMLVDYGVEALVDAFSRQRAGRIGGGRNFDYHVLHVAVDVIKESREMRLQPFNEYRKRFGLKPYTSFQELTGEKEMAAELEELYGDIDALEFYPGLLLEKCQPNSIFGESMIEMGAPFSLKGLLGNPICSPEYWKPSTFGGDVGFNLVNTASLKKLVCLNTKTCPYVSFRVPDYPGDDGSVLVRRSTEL
Method in brief: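 Freshly harvested mouse peritoneal macrophages were the enzyme source. Cells were preincubated 10 min at 37 °C with inhibitor in DMSO, then stimulated with calcium ionophore A23187 for 10 min. The reaction was stopped with indomethacin in 0.1% BSA buffer and centrifuged, and supernatant TXB₂ was measured by ELISA.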

[2] = molecular target: T2, Prostaglandin G/H synthase 2 (Mus musculus, UniProt Q05769); assay: In vitro inhibitory activity against prostaglandin G/H synthase 2 using mouse peritoneal macrophage method
T2 sequence (Q05769 whole entry): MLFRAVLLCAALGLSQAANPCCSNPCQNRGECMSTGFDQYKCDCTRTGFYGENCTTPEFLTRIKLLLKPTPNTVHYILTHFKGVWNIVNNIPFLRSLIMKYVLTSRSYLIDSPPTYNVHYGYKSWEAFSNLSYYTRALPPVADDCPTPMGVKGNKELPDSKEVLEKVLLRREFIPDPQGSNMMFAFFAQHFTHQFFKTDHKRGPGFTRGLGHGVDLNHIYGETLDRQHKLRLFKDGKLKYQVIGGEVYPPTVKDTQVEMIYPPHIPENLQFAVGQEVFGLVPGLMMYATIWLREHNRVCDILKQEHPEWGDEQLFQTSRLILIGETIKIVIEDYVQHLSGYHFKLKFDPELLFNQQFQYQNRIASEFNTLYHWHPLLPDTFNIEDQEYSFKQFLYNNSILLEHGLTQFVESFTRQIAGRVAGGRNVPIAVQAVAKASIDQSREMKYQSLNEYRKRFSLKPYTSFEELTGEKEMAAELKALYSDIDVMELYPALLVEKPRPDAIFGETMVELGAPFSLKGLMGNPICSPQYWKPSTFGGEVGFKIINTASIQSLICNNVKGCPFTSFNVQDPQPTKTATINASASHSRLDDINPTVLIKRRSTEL

Rattus norvegicus [3] = assay: Inhibition of carrageenan-induced rat foot oedema following 3 mg/kg administration.; assay type: functional
Method in brief: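 Male SD rats (160 ~ 190 g) were fasted overnight and given compound in 1% methylcellulose by oral gavage, at least 5 animals per group. One hour later, 0.05 mL of 1% carrageenan in saline was injected subplantar into the right hindpaw. Paw swelling was measured by plethysmometer 4 h after dosing and expressed as % inhibition.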

Rattus norvegicus [4] = assay: Antiinflammatory activity was determined by measuring adjuvant-induced arthritis in rats using therapeutic method; dose administered daily once; assay type: functional
Method in brief: (§1)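 Therapeutic adjuvant arthritis in male SD rats (160 ~ 190 g). On day 0, 0.1 mL of 1% heat-killed M. butyricum in incomplete Freund's adjuvant was injected subplantar into the right hindpaw. On day 14, rats with left hindpaw swelling over 0.37 mL were selected and randomized. Daily treatment ran from day 14 to day 22, and % inhibition was taken from day-22 foot volumes.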

Rattus norvegicus [5] = assay: Antiinflammatory activity was determined by measuring adjuvant-induced arthritis in rats using preventive method; Range is 0.1~0.2 (dose administered daily twice); assay type: functional
Method in brief: (§2)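 Preventive adjuvant arthritis in male Lewis rats (200 ~ 210 g), 10 per group. On day 0, 0.1 mL of 1% heat-killed M. butyricum in incomplete Freund's adjuvant was injected subplantar into the right hindpaw. Oral gavage dosing ran from day -1 to day 16. Left hindpaw volume was measured by plethysmometer on day 17, and % inhibition versus control was calculated.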

Rattus norvegicus [6] = assay: Ability of compound to cause gastric ulcerogenicity was determined in rats at 30 mg/kg when administered daily once; assay type: functional, Stomach
Method in brief: (§3)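 Male SD rats (130 ~ 140 g) were dosed by oral gavage for 7 days, with compound suspended in 1% methylcellulose. Rats were fasted overnight before necropsy and killed 4 h after the last dose. Stomachs were scored for ulceration on a scale where 1 is an apparently normal stomach and 2 is pinpoint ulcers only.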

Rattus norvegicus [7] = assay: Antiinflammatory activity was determined by measuring adjuvant-induced arthritis in rats using preventive method; Range is 0.2~0.3 (dose administered daily twice ); assay type: functional; method in brief: as §2
Rattus norvegicus [8] = assay: Antiinflammatory activity was determined by measuring adjuvant-induced arthritis in rats using therapeutic method; (dose administered daily once); assay type: functional; method in brief: as §1
Rattus norvegicus [9] = assay: Antiinflammatory activity was determined by measuring adjuvant-induced arthritis in rats using therapeutic method; dose administered daily twice; assay type: functional; method in brief: as §1
Rattus norvegicus [10] = assay: Antiinflammatory activity was determined by measuring adjuvant-induced arthritis in rats using preventive method; dose administered daily twice; assay type: functional; method in brief: as §2
Rattus norvegicus [11] = assay: Ability of compound to cause gastric ulcerogenicity was determined in rats at 5 mg/kg when administered daily once; assay type: functional, Stomach; method in brief: as §3
Rattus norvegicus [12] = assay: Antiinflammatory activity was determined by measuring adjuvant-induced arthritis in rats using preventive method; dose administered daily once; assay type: functional; method in brief: as §2
Rattus norvegicus [13] = assay: Ability of compound to cause gastric ulcerogenicity was determined in rats at 5 mg/kg; assay type: functional, Stomach; method in brief: as §3

SMILES | IC50 [1] [nM] | IC50 [2] [nM] | inhibition in vivo at 3 mg/kg (Rattus norvegicus [3]) [%] | other results
CC1(C)OC(c2ccc(S(C)(=O)=O)cc2)=C(c2cccnc2)C1=O | 29100 | 1460 | – | –
CC1(C)OC(c2ccc(S(N)(=O)=O)cc2)=C(c2ccccc2)C1=O | 178 | 23.3 | – | –
CCC1(C)OC(c2ccc(S(C)(=O)=O)cc2)=C(c2cc(Cl)cc(Cl)c2)C1=O (stereo unspecified) | 47000 | 70.5 | – | –
Cc1cccc(C2=C(c3ccc(S(C)(=O)=O)cc3)OC3(CCCCC3)C2=O)c1 | 7570 | – | – | –
CCC1(C)OC(c2ccc(S(C)(=O)=O)cc2)=C(c2cccc(Cl)c2)C1=O (stereo unspecified) | – | – | 23 | –
Cn1cc(C2=C(c3ccc(S(N)(=O)=O)cc3)OC(C)(C)C2=O)cn1 | – | – | 29 | –
CC1(C)OC(c2ccc(S(N)(=O)=O)cc2)=C(c2ccc(F)c(F)c2)C1=O | 5010 | 18.5 | – | –
CC1(C)OC(c2ccc(S(N)(=O)=O)cc2F)=C(c2cc(F)cc(F)c2)C1=O | – | – | 32 | –
CC1(C)OC(c2ccc(S(C)(=O)=O)cc2)=C(c2ccc(F)c(Cl)c2)C1=O | 7600 | 760 | 31 | –
CC1(C)OC(c2ccc(S(N)(=O)=O)cc2F)=C(c2ccccc2)C1=O | 55300 | – | – | –
Cc1cccc(C2=C(c3ccc(S(C)(=O)=O)cc3)OC3(CCCC3)C2=O)c1 | – | – | 26 | –
CC1(C)OC(c2ccc(S(C)(=O)=O)cc2)=C(c2cccc(Cl)c2)C1=O | – | – | 16 | –
CC1(C)OC(c2ccc(S(C)(=O)=O)cc2)=C(c2ccc(Br)cc2)C1=O | 71.2 | 71.2 | – | –
CC1(C)OC(c2ccc(S(N)(=O)=O)c(F)c2)=C(c2cccc(F)c2)C1=O | – | – | 27 | –
CS(=O)(=O)c1ccc(C2=C(c3ccccc3)C(=O)C3(CCCCC3)O2)cc1 | 26100 | 5230 | – | –
CC1(C)OC(c2ccc(S(N)(=O)=O)c(F)c2)=C(c2cc(F)cc(F)c2)C1=O | – | – | 31 | –
CC1(C)OC(c2ccc(S(C)(=O)=O)c(F)c2)=C(c2cccc(Cl)c2)C1=O | – | – | 28 | –
CC1(C)OC(c2ccc(S(C)(=O)=O)c(F)c2)=C(c2cc(F)cc(F)c2)C1=O | – | – | – | ED50 (Rattus norvegicus [4]): > 0.1 mg/kg/day
CCC1(C)OC(c2ccc(S(C)(=O)=O)cc2)=C(c2cccc(C(F)(F)F)c2)C1=O (stereo unspecified) | 23600 | – | – | –
CC1(C)OC(c2ccc(S(N)(=O)=O)cc2)=C(c2ccsc2)C1=O | 13700 | 343 | – | –

SMILES | IC50 [1] [nM] | IC50 [2] [nM] | inhibition in vivo at 3 mg/kg (Rattus norvegicus [3]) [%] | other results
CC(=O)c1ccc(C2=C(c3ccc(S(N)(=O)=O)cc3)OC(C)(C)C2=O)cc1 | 675 | 33.7 | 26 | –
CC1(C)OC(c2ccc(S(N)(=O)=O)cc2)=C(c2cccc(C(F)(F)F)c2)C1=O | 1990 | 26.7 | – | –
Cn1cc(C2=C(c3ccc(S(C)(=O)=O)cc3)OC(C)(C)C2=O)cn1 | 86600 | 1440 | 36 | ED50 (Rattus norvegicus [4]): ~0.3 mg/kg/day
CCCCc1ccc(C2=C(c3ccc(S(C)(=O)=O)cc3)OC(C)(C)C2=O)cc1 | – | – | 8 | –
CC(=O)c1ccc(C2=C(c3ccc(S(C)(=O)=O)cc3)OC(C)(C)C2=O)cc1 | – | – | – | ED50 (Rattus norvegicus [5]): 0.1 mg/kg/day
CS(=O)(=O)c1ccc(C2=C(c3cccc(F)c3)C(=O)C3(CCCC3)O2)cc1 | 7760 | 7760 | – | –
CCC1(CC)OC(c2ccc(S(C)(=O)=O)cc2)=C(c2ccccc2)C1=O | 81000 | 13500 | – | –
CCC1(CC)OC(c2ccc(S(C)(=O)=O)cc2)=C(c2cccc(C)c2)C1=O | 26000 | 1300 | – | –
CC1(C)OC(c2ccc(S(N)(=O)=O)cc2)=C(c2cccc(Cl)c2)C1=O | – | – | 39 | ED50 (Rattus norvegicus [4]): 0.03 mg/kg/day
CC1(C)OC(c2ccc(S(C)(=O)=O)cc2)=C(c2cccc(F)c2)C1=O | – | – | 36 | Activity (Rattus norvegicus [6]): 1.8; ED50 (Rattus norvegicus [7]): 0.3 mg/kg/day; ED50 (Rattus norvegicus [8]): 0.07 mg/kg/day
CC1(C)OC(c2ccc(S(C)(=O)=O)cc2)=C(c2cc(F)cc(F)c2)C1=O | – | – | 34 | Activity (Rattus norvegicus [6]): 1.8
CC(=O)c1cccc(C2=C(c3ccc(S(C)(=O)=O)cc3)OC(C)(C)C2=O)c1 | – | – | 22 | –
CC1(C)OC(c2ccc(S(C)(=O)=O)cc2)=C(c2cccc(C(F)(F)F)c2)C1=O | – | – | 31 | –
Cc1ccc(-c2cc(C(F)(F)F)nn2-c2ccc(S(N)(=O)=O)cc2)cc1 [CELECOXIB] | – | – | 34 | ED50 (Rattus norvegicus [9]): 0.37 mg/kg/day
Cc1ccc(-c2ncc(Cl)cc2-c2ccc(S(C)(=O)=O)cc2)cn1 [ETORICOXIB] | – | – | – | ED50 (Rattus norvegicus [10]): 0.7 mg/kg/day
COc1ccc2c(c1)c(CC(=O)O)c(C)n2C(=O)c1ccc(Cl)cc1 [INDOMETHACIN] | – | – | 45 | Activity (Rattus norvegicus [11]): 3.5
Cc1cnc(NC(=O)C2=C(O)c3ccccc3S(=O)(=O)N2C)s1 [MELOXICAM] | – | – | – | ED50 (Rattus norvegicus [12]): 0.28 mg/kg/day
CC1(C)OC(c2ccc(S(N)(=O)=O)cc2)=C(c2cccc(F)c2)C1=O [POLMACOXIB] | 830 | 8.3 | 47 | Activity (Rattus norvegicus [13]): 1.5; ED50 (Rattus norvegicus [10]): 0.1 mg/kg/day; ED50 (Rattus norvegicus [4]): 0.02 mg/kg/day; ED50 (Rattus norvegicus [9]): 0.01 mg/kg/day
CS(=O)(=O)c1ccc(C2=C(c3ccccc3)C(=O)OC2)cc1 [ROFECOXIB] | – | – | – | ED50 (Rattus norvegicus [10]): 0.74 mg/kg/day
Cc1onc(-c2ccccc2)c1-c1ccc(S(N)(=O)=O)cc1 [VALDECOXIB] | – | – | – | ED50 (Rattus norvegicus [9]): 0.032 mg/kg/day
